The values that follow come from ChEMBL document CHEMBL1125815, “2-Phenyl-3H-imidazo[4,5-b]pyridine-3-acetamides as non-benzodiazepine anticonvulsants and anxiolytics” (J Med Chem, 1991).

Test [1] addresses GABA-A receptor; anion channel. Kind of test: Displacement of [3H]flunitrazepam from GABA-A benzodiazepine receptor of rat cerebral cortex membrane. The format is tissue-based. The method in brief: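 Rat cerebral cortex P2+P3 membranes (fresh tissue, two freeze-thaw-wash cycles to remove endogenous GABA), 0.4 mg protein. Incubated with 1 nM [3H]flunitrazepam and six concentrations (1 × 10^-5 – 1 × 10^-10 M) for 30 min at 4 °C. Filtered on GF/b filters and counted. […] IC50 from log-logit regression, mean of replicates.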
On the technique in general: Displacement assays read how much labelled ligand stays bound in the presence of the test substance.

For test [2], the species on record is Mus musculus. Put plainly: Anticonvulsant activity against pentylenetetrazole-induced clonic seizures in mice. In kind it is functional. Particulars: Mus musculus; read-out: ED50. The method in brief:
(§1)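 Female adult ICR mice, groups of eight, given test compound ip (100 mg/kg screen) in 0.5% aqueous methylcellulose or vehicle. Challenged 30 min later with pentyletetrazole 80 mg/kg sc and scored for clonic seizures.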

For test [3], the target named is GABA-A receptor; anion channel. Kind of test: Displacement of [3H]-diazepam from GABA-A benzodiazepine receptor of rat cerebral cortex membrane. The format is tissue-based. The gist of the method: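 Membranes skipped the freeze-thaw-wash cycles, so endogenous GABA was retained. Six concentrations (1 × 10^-5 – 1 × 10^-10 M), 30 min at 4 °C, glass-fiber filtration and scintillation counting. IC50 from log-logit regression.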

The test system of test [4] is Mus musculus. Put plainly: Anticonvulsant activity against picrotoxin-induced clonic seizures in mice at 3.2 mg/kg sc. In kind it is functional. The settings on record: route subcutaneous.
Test [5] relates to Mus musculus. Put plainly: Compound was tested for anticonvulsant activity against bicuculline-induced clonic seizures in mice at 2.7 mg/kg sc. In kind it is functional. The settings on record: route subcutaneous.
For test [6], the system named is Mus musculus. Kind of test: Compound was tested for anticonvulsant activity against pentylenetetrazole-induced clonic seizures in mice at 80 mg/kg sc. The format is functional. The settings on record: route subcutaneous. The method in brief: as §1
Test [7] relates to Mus musculus. Put plainly: Compound was tested for anticonvulsant activity against pentylenetetrazole-induced clonic seizures in mice on intraperitoneal administration. In kind it is functional. The settings on record: ip. The gist of the method: as §1
For test [8], the species on record is Mus musculus. Kind of test: Compound was tested for anticonvulsant activity against maximal electroshock-induced […] seizures in mice at 50mA, 200 ms. In kind it is functional. A general note: Protection in the maximal electroshock model is a classic sign of anticonvulsant action.
The subject of test [9] is Mus musculus. Put plainly: Compound was tested for anticonvulsant activity against pentylenetetrazole-induced clonic seizures in mice; conv = 'convulsant at 10 mg/kg'. In kind it is functional, organism-based. Details: dose 10 mg/kg. The method in brief:
as §1

Broadly, the IC50 is the concentration at which inhibition is half-maximal. Higher therefore signals weaker potency. What is called ED50 is the dose at which the effect has come halfway, by size or by number of responders. In turn, `O=C(Cn1c(-c2ccc(Cl)cc2)nc2cccnc21)N1CCCC1` yielded an IC50 in test [1] of 2.7 µM. Also, the ED50 in [2] came out at 17.9 mg/kg. The like results for `CN(C)CCCNC(=O)Cn1c(-c2ccc(Cl)cc2)nc2cccnc21` were, in that order, > 10 µM and 64 mg/kg. As to `NC(=O)Cn1c(-c2cccc(Cl)c2)nc2cccnc21`, the IC50 in test [3] is < 10 µM. Turning to `CNC1=Nc2ccc(Cl)cc2C(c2ccccc2)=[N+]([O-])C1` [CHLORDIAZEPOXIDE], the IC50 in test [1] was 0.71 µM. In addition, the ED50 in test [2] amounted to 1.9 mg/kg. On the same counts, the results for `NC(=O)Cn1c(-c2ccc(Br)cc2)nc2cccnc21` are > 10 µM and 17.8 mg/kg.

For `CCOC(=O)CCCNC(=O)Cn1c(-c2ccc(Cl)cc2)nc2cccnc21`, the IC50 in test [1] is > 10 µM. For the same compound, in test [2], the ED50 was found to be 100 mg/kg. In test [1], `CN(C)C(=O)Cn1c(-c2ccc(Br)o2)nc2cccnc21` registered an IC50 of 0.2 µM. The ED50 in test [2] was 100 mg/kg. As to `O=C1NC(=O)C(c2ccccc2)(c2ccccc2)N1` [PHENYTOIN], the 50% effective dose (ED50) is > 100 mg/kg in [4], > 100 mg/kg in test [5] and > 300 mg/kg in test [6]. Take `CN(C)CCN(C)C(=O)Cn1c(-c2ccc(Cl)cc2)nc2cccnc21`: the IC50 in test [1] is > 10 µM. Also, the ED50 in test [2] worked out at 100 mg/kg.

`CN(C)C(=O)Cn1c(-c2ccc(Cl)cc2)nc2cc(Cl)cnc21`: the IC50 in test [1] is > 10 µM. The ED50 in test [2] was 56.2 mg/kg. As for `CCCCN(CCCC)C(=O)Cn1c(-c2ccc(Cl)cc2)nc2cccnc21`, the IC50 in test [1] was 0.9 µM. In [7], this compound showed an ED50 of 38 mg/kg.

`O=C(Cn1c(-c2ccc(Cl)cc2)nc2cccnc21)N1CCOCC1`: the IC50 in test [1] was 4.1 µM. In test [2], the ED50 is 11.5 mg/kg.

`CCOC(=O)N1CCN(C(=O)Cn2c(-c3ccc(Cl)cc3)nc3cccnc32)CC1` registered an IC50 in [1] of 5.1 µM.

Consider `NC(=O)Cn1c(-c2ccccc2)nc2cccnc21`, for which, in test [3], the IC50 was > 10 µM. On to `NC(=O)Cn1c(-c2ccc(F)cc2)nc2cccnc21`, for which, in test [1], the IC50 was > 10 µM.

Turning to `CCCN(C)C(=O)Cn1c(-c2ccc(Cl)cc2)nc2cccnc21`, the IC50 in [1] was 0.68 µM. In [2], the ED50 was found to be 11.6 mg/kg. For the compound `C[C@@H](C(=O)N(C)C)n1c(-c2ccc(Cl)cc2)nc2cccnc21`, the 50% inhibitory concentration (IC50) in [1] was > 10 µM. Also, the ED50 in test [2] was 31.6 mg/kg. On the same counts, the results for `CN(C)C(=O)Cn1c(-c2ccco2)nc2cccnc21` are > 10 µM and > 100 mg/kg.

In [1], `CC(=O)NCCNC(=O)Cn1c(-c2ccc(Cl)cc2)nc2cccnc21` showed a concentration for half-maximal inhibition (IC50) of 7.2 µM. Take `CN(C)C(=O)Cn1c(-c2ccsc2)nc2cccnc21`: the IC50 in test [1] is > 10 µM. Moreover, the ED50 in test [2] stood at 38 mg/kg. As to `CN(C)C(=O)Cn1c(-c2ccc(Cl)cc2)nc2c(Cl)ccnc21`, the IC50 in test [1] is > 10 µM. In turn, `CCCN(CCC)C(=O)Cn1c(-c2ccc(Cl)cc2)nc2cccnc21` came in with an IC50 in [1] of 0.38 µM. For the same compound, the ED50 in test [2] was 11 mg/kg. On to `CN1CCN(C(=O)Cn2c(-c3ccc(Cl)cc3)nc3cccnc32)CC1`, for which, in test [1], the IC50 was > 10 µM. The compound further came in with a median effective dose (ED50) in test [7] of 100 mg/kg. `CCC1(c2ccccc2)C(=O)NC(=O)NC1=O` [PHENOBARBITAL]: the ED50 in test [4] came to 27.5 mg/kg; in [5], 37.7 mg/kg; in test [8] it was 21.8 mg/kg; in test [6], 13.2 mg/kg. For `CC(C)N(C(=O)Cn1c(-c2ccc(Cl)cc2)nc2cccnc21)C(C)C`, the IC50 in test [1] is > 10 µM. Regarding `O=C(Cn1c(-c2ccc(Cl)cc2)nc2cccnc21)Nc1ccccc1`, the IC50 in [1] was > 10 µM. For the compound `CN(C)C(=O)Cn1c(-c2ccc(Cl)cc2Cl)nc2cccnc21`, in test [1], the IC50 was > 10 µM. Besides, in [9], the ED50 entry is on record as “Convulsant”. As to `O=C(Cn1c(-c2ccc(Cl)cc2)nc2cccnc21)Nc1ccccn1`, the IC50 in [1] worked out at 0.31 µM. Also, the ED50 in test [2] worked out at 100 mg/kg. On the same counts, the results for `C[C@H](C(=O)N(C)C)n1c(-c2ccc(Cl)cc2)nc2cccnc21` are > 10 µM and 43.5 mg/kg. In the case of `CN(C)CCNC(=O)Cn1c(-c2ccc(Cl)cc2)nc2cccnc21`, the IC50 in [1] was > 10 µM. Moreover, the ED50 in test [2] amounted to 62 mg/kg. As for `CN(C)C(=O)Cn1c(-c2ccc(Cl)cc2)nc2ccc[n+]([O-])c21`, the 50% inhibitory concentration (IC50) in test [1] is > 10 µM. In addition, the ED50 in test [2] worked out at 20 mg/kg. For the compound `CCCC(CCC)C(=O)O` [VALPROIC ACID], the ED50 was found to be 272 mg/kg in [8] and 149 mg/kg in [6]. Regarding `CN(C)C(=O)Cn1c(-c2ccoc2)nc2cccnc21`, the 50% inhibitory concentration (IC50) in [1] was > 10 µM. As for `CC(=O)Oc1ccc2nc(-c3ccc(Cl)cc3)n(CC(=O)N(C)C)c2n1`, in test [1], the IC50 is > 10 µM. In [2], the ED50 came to 100 mg/kg. Compound `CN(C)C(=O)Cn1c(-c2ccccn2)nc2cccnc21` showed an IC50 in test [3] of 2.6 µM.
